# Published values of several laboratories.
# Protocols differ between the studies behind these lines.
# Organism: Plasmodium falciparum
# Effect on: parasite growth
Structure (SMILES),method,strain,time,setting,IC50
COC1=CC(c2ccc[nH]2)=N/C1=C\c1[nH]c(C(=O)O)cc1Cc1ccc(OC(F)(F)F)cc1,SYBR Green,D6,72 h,blood stage,> 2.5 µM
CNCC[C@H](Oc1cccc2ccccc12)c1cccs1,SYBR Green,3D7,,blood stage,0.233 µM
N=C(CC(O)c1cc2c(F)cc(F)cc2c2cc(C(F)(F)F)ccc12)Nc1ccc(F)c(F)c1 (stereo not shown),ELISA,3D7,72 h,blood stage,0.0072 µM
CC1=C(C)/C(=C/c2cc(-c3ccc(OC(F)(F)F)cc3)c(C)[nH]2)N=C1c1ccc[nH]1,SYBR Green,D6,72 h,blood stage,> 2.5 µM
N=C(CC(O)c1cc2cccnc2c2cccnc12)Nc1ccc(F)cc1 (stereo not shown),ELISA,DD2,72 h,"drug-resistant strain, blood stage",8.78 µM
CC1=C(C)/C(=C/c2cc(-c3ccc(Cl)cc3)c(C)[nH]2)N=C1c1ccc[nH]1,SYBR Green,D6,72 h,blood stage,> 2.5 µM
CCCCCCOc1ccc2c(=O)c3c([nH]c2c1)CCCC3,SYBR Green,D6,72 h,blood stage,0.000447 µM
CO[C@H]1/C=C/O[C@@]2(C)Oc3c(C)c(O)c4c(O)c(c(/C=N/N5CCN(C6CCCC6)CC5)c(O)c4c3C2=O)NC(=O)/C(C)=C\C=C\[C@H](C)[C@H](O)[C@@H](C)[C@@H](O)[C@@H](C)[C@H](OC(C)=O)[C@@H]1C,SYBR Green,3D7,,blood stage,0.238 µM
Cc1[nH]c(/C=C2\N=C(c3ccc[nH]3)C=C2OCc2ccccc2)cc1Cc1ccc(OC(F)(F)F)cc1,SYBR Green,D6,72 h,blood stage,0.00963 µM
N=C(CC(O)c1nc2ccccc2c2ccc(Cl)cc12)Nc1ccc(F)cc1 (stereo not shown),ELISA,DD2,72 h,"drug-resistant strain, blood stage",0.0499 µM
CCOC1=CC(c2ccc[nH]2)=N/C1=C\c1cc(Cc2ccc(Cl)cc2)c(C)[nH]1,SYBR Green,D6,72 h,blood stage,0.00492 µM
CCN(CC)CCCC(C)Nc1ccnc2cc(Cl)ccc12 (stereo not shown),SYBR Green,3D7,,blood stage,0.0224 µM
CCCCCCCCCCCCCCCCCC(=O)O,SYBR Green,3D7,48 h,blood stage,7.66 µg/mL
CCCCCCCCNC(C)C(O)c1ccc(SC(C)C)cc1 (stereo not shown),,NF54,,blood stage,0.0726 µM
N=C(CC(O)c1nc2ccccc2c2ccccc12)Nc1ccc(F)cc1 (stereo not shown),ELISA,DD2,72 h,"drug-resistant strain, blood stage",0.0892 µM
CCC1=C(CC)/C(=C/c2cc(Cc3ccc(OC(F)(F)F)cc3)c(C)[nH]2)N=C1c1ccc[nH]1,SYBR Green,D6,72 h,blood stage,0.265 µM
N=C(CC(O)c1nc2ccccc2c2ccc(Br)cc12)Nc1ccc(F)cc1 (stereo not shown),ELISA,3D7,72 h,blood stage,0.0195 µM
COc1ccc2cc1Oc1ccc(cc1)C[C@H]1c3c(cc4c(c3Oc3cc5c(cc3OC)CCN(C)[C@@H]5C2)OCO4)CCN1C,,NF54,,blood stage,0.188 µM
N=C(CC(O)c1nc2cc(F)ccc2c2ccc(F)cc12)Nc1ccc(F)cc1 (stereo not shown),ELISA,3D7,72 h,blood stage,0.407 µM
Cc1[nH]c(/C=C2\N=C(c3ccc[nH]3)C3=C2OCCO3)cc1Cc1ccc(OC(F)(F)F)cc1,SYBR Green,D6,72 h,blood stage,0.0303 µM
N=C(CC(O)c1cc2c(F)cc(F)cc2c2cc(C(F)(F)F)ccc12)Nc1ccc(Br)cc1 (stereo not shown),ELISA,3D7,72 h,blood stage,0.0061 µM
CO[C@H]1/C=C/O[C@@]2(C)Oc3c(C)c(O)c4c(O)c(c(/C=N/N5CCN(C)CC5)c(O)c4c3C2=O)NC(=O)/C(C)=C\C=C\[C@H](C)[C@H](O)[C@@H](C)[C@@H](O)[C@@H](C)[C@H](OC(C)=O)[C@@H]1C,,NF54,,blood stage,0.9 µM
